# “And” between values parts separate entries of the source, which are not always exact repeats. Identical values can stand only once. Like-named read-outs stand apart in the source and are kept apart here.
# Experiments:
# [1] = rats; ref data on file; cited from earlier work
# [2] = rats; ref data on file; cited from earlier work; remark: listed apart in the source
# [3] = Population pharmacokinetic analysis of CC‐292; assay type: in vivo, human
# In short: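 Data came from healthy volunteers (50, 100 or 200 mg or placebo orally QD for 7 days; intensive sampling predose to 24 h on days 1 and 7, troughs on days 3–6) and patients (sparse cycle 1–3 samples). Plasma was assayed by LC-MS/MS (LLOQ ≤0.5 ng/mL, labeled internal standard). The NONMEM FOCE-I 2-compartment model with first-order absorption and lag used ln-transformed data and separate residual error per population. There were 1000 bootstrap runs with 5th–95th percentile CIs.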
# CYP3A4 = conditions: ref data on file; cited from earlier work
# CLL/SLL [4] = assay: Best overall response in CLL/SLL subjects, phase 1b study AVL‐292‐003; assay type: in vivo, human
# CLL/SLL [5] = assay: Exposure‐response analysis; assay type: in vivo, human
# In short: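 In relapsed/refractory CLL/SLL patients from the phase 1b study, log-transformed steady-state AUC came from noncompartmental analysis. ORR (CR, CRi or PR; updated iwCLL criteria) was modeled as responder vs nonresponder by logistic regression, first univariate, then multivariate with stepwise forward/backward covariate selection. Covariates were age, BSA, sex, race, QD vs BID regimen, CLcr, bilirubin, albumin, ALT and AST.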
# [6] = monkeys; ref data on file; cited from earlier work
# CLL/SLL [7] = assay: Threshold analysis; assay type: in vivo, human; conditions: threshold 300 ng/mL
# CYP1A2 = conditions: ref data on file; cited from earlier work
# [8] = based on final population PK parameters
structure (smiles),measurement,setting,value
C=CC(=O)Nc1cccc(Nc2nc(Nc3ccc(OCCOC)cc3)ncc2F)c1 [CC‐292],CC‐292–derived radioactivity excreted in the bile,[1],~79 % of the dose
same,extent of bioavailability,[2],57%
same,interindividual variability for V2/F,[3]; base model,88%
same,distribution rate,[3]; [8],0.11 h⁻¹
same,elimination rate,[3]; [8],0.85 h⁻¹
same,"Alag1, Bootstrap Estimate (95%CI)",[3]; bootstrap N = 1000,0.428 (0.414‐0.439) h
same,"CL/F, Bootstrap Estimate (95%CI)",[3]; bootstrap N = 1000,131.9 (109.0‐166.6) L/h
same,"Effect of age on V2/F, Bootstrap Estimate (95%CI)",[3]; bootstrap N = 1000,0.946 (0.592‐1.355)
same,"Interindividual variability ωV2/F: ωCL/F, Bootstrap Estimate (95%CI)",[3]; bootstrap N = 1000,0.321 (0.198‐0.461)
same,"Interindividual variability ω^2 CL/F, Bootstrap Estimate (95%CI)",[3]; bootstrap N = 1000,0.306 (0.202‐0.454)
same,"Interindividual variability ω^2 V2/F, Bootstrap Estimate (95%CI)",[3]; bootstrap N = 1000,0.750 (0.526‐1.010)
same,"Q/F, Bootstrap Estimate (95%CI)",[3]; bootstrap N = 1000,18.4 (15.3‐21.7) L/h
same,"V2/F, Bootstrap Estimate (95%CI)",[3]; bootstrap N = 1000,156.4 (130.2‐187.8) L
same,"V3/F, Bootstrap Estimate (95%CI)",[3]; bootstrap N = 1000,71.7 (61.4‐83.5) L
same,"ka, Bootstrap Estimate (95%CI)",[3]; bootstrap N = 1000,0.97 (0.86‐1.11) h^−1
same,"Residual variability HNP, Bootstrap Estimate (95%CI)","[3]; bootstrap N = 1000, healthy normal study subjects",0.230 (0.180‐0.288)
same,"Residual variability Patients, Bootstrap Estimate (95%CI)","[3]; bootstrap N = 1000, patients",0.654 (0.537‐0.708)
same,Vd/F,"[3]; both, human, plasma, oral",158 L
same,clearance,"[3]; both, human, plasma, oral",2230 mL/min
same,interindividual variability for V2/F,[3]; final model (age included),86%
same,"Alag1, absorption lag time, Estimate",[3]; final population PK model,0.427 h
same,"Interindividual variability ωV2/F: ωCL/F, Estimate",[3]; final population PK model,0.328
same,"Interindividual variability ω^2 CL/F, Estimate",[3]; final population PK model,0.317
same,"Interindividual variability ω^2 V2/F, Estimate",[3]; final population PK model,0.755
same,lower CL/F in female subjects compared to male subjects,[3]; final population PK model,26%
same,"Residual variability HNP, Estimate","[3]; final population PK model, healthy normal study subjects",0.234
same,"ka, first‐order absorption rate constant, Estimate","[3]; final population PK model, oral, healthy subjects and patients",0.97 h⁻¹ and 0.974 h⁻¹
same,"Residual variability Patients, Estimate","[3]; final population PK model, patients",0.659
same,"Effect of age on V2/F, Estimate","[3]; final population PK model, power exponent",0.946
same,"CL/F, apparent clearance, Estimate","[3]; final population PK model, typical value for male subjects",134 L/h and 134.0 L/h
same,CL/F relative to Q/F (Q/F lower than CL/F),[3]; in vivo,7.2 fold and ~7 fold
same,differences in drug exposures between female and male subjects,[3]; in vivo,below 26%
same,metabolism by CYP3A4,CYP3A4,extensively metabolized
same,Best overall response: Complete response,CLL/SLL [4]; 125 mg QD,0 n (%)
same,Best overall response: Partial response,CLL/SLL [4]; 125 mg QD,1 (33.3) n (%)
same,Best overall response: Progression disease,CLL/SLL [4]; 125 mg QD,0 n (%)
same,Best overall response: Stable disease,CLL/SLL [4]; 125 mg QD,2 (66.7) n (%)
same,Overall response rate,CLL/SLL [4]; 125 mg QD,1 (33.3) n (%)
same,Best overall response: Complete response,CLL/SLL [4]; 250 mg QD,0 n (%)
same,Best overall response: Partial response,CLL/SLL [4]; 250 mg QD,0 n (%)
same,Best overall response: Progression disease,CLL/SLL [4]; 250 mg QD,0 n (%)
same,Best overall response: Stable disease,CLL/SLL [4]; 250 mg QD,1 (100) n (%)
same,Overall response rate,CLL/SLL [4]; 250 mg QD,0 n (%)
same,Best overall response: Complete response,CLL/SLL [4]; 375 mg BID,0 n (%)
same,Best overall response: Partial response,CLL/SLL [4]; 375 mg BID,4 (66.7) n (%)
same,Best overall response: Progression disease,CLL/SLL [4]; 375 mg BID,0 n (%)
same,Best overall response: Stable disease,CLL/SLL [4]; 375 mg BID,2 (33.3) n (%)
same,Overall response rate,CLL/SLL [4]; 375 mg BID,4 (66.7) n (%)
same,Best overall response: Complete response,CLL/SLL [4]; 400 mg QD,0 n (%)
same,Best overall response: Partial response,CLL/SLL [4]; 400 mg QD,1 (25.0) n (%)
same,Best overall response: Progression disease,CLL/SLL [4]; 400 mg QD,0 n (%)
same,Best overall response: Stable disease,CLL/SLL [4]; 400 mg QD,3 (75.0) n (%)
same,Overall response rate,CLL/SLL [4]; 400 mg QD,1 (25.0) n (%)
same,Best overall response: Complete response,CLL/SLL [4]; 500 mg BID,0 n (%)
same,Best overall response: Partial response,CLL/SLL [4]; 500 mg BID,19 (61.3) n (%)
same,Best overall response: Progression disease,CLL/SLL [4]; 500 mg BID,0 n (%)
same,Best overall response: Stable disease,CLL/SLL [4]; 500 mg BID,12 (38.7) n (%)
same,Overall response rate,CLL/SLL [4]; 500 mg BID,19 (61.3) n (%)
same,Best overall response: Complete response,CLL/SLL [4]; 625 mg QD,0 n (%)
same,Best overall response: Partial response,CLL/SLL [4]; 625 mg QD,0 n (%)
same,Best overall response: Progression disease,CLL/SLL [4]; 625 mg QD,0 n (%)
same,Best overall response: Stable disease,CLL/SLL [4]; 625 mg QD,1 (100) n (%)
same,Overall response rate,CLL/SLL [4]; 625 mg QD,0 n (%)
same,Best overall response: Complete response,CLL/SLL [4]; 750 mg QD,0 n (%)
same,Best overall response: Partial response,CLL/SLL [4]; 750 mg QD,12 (41.4) n (%)
same,Best overall response: Progression disease,CLL/SLL [4]; 750 mg QD,1 (3.4) n (%)
same,Best overall response: Stable disease,CLL/SLL [4]; 750 mg QD,16 (55.2) n (%)
same,Overall response rate,CLL/SLL [4]; 750 mg QD,12 (41.4) n (%)
same,Best overall response: Complete response,CLL/SLL [4]; 1000 mg QD,0 n (%)
same,Best overall response: Partial response,CLL/SLL [4]; 1000 mg QD,4 (57.1) n (%)
same,Best overall response: Progression disease,CLL/SLL [4]; 1000 mg QD,0 n (%)
same,Best overall response: Stable disease,CLL/SLL [4]; 1000 mg QD,3 (42.9) n (%)
same,Overall response rate,CLL/SLL [4]; 1000 mg QD,4 (57.1) n (%)
same,Best overall response: Complete response,"CLL/SLL [4]; Total, all cohorts",0 n (%)
same,Best overall response: Partial response,"CLL/SLL [4]; Total, all cohorts",41 (50.0) n (%)
same,Best overall response: Progression disease,"CLL/SLL [4]; Total, all cohorts",1 (1.2) n (%)
same,Best overall response: Stable disease,"CLL/SLL [4]; Total, all cohorts",40 (48.8) n (%)
same,Overall response rate,"CLL/SLL [4]; Total, all cohorts",41 (50.0) n (%)
same,mean ORR,CLL/SLL [5]; first quartile of average AUC,35%
same,mean ORR,CLL/SLL [5]; fourth quartile of average AUC,50.2%
same,extent of bioavailability,[6],11%
same,duration/coverage at and above the threshold concentration,CLL/SLL [7]; 375 mg BID,~10.4 h
same,duration/coverage at and above the threshold concentration,CLL/SLL [7]; 750 mg QD,6.6 h
same,metabolism by CYP1A2,CYP1A2,extensively metabolized
